In assay [1] the test system is K562. In words: Antiproliferative activity against human K562 cells assessed as cell growth inhibition at 10 uM after 24 hrs by MTT assay. In kind it is functional. To be noted: K562, 24 h, read-out: GI. The gist of the method:
(§1)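 MTT viability assay. Cells seeded at 5 × 10³ per well and cultured with or without compound for 24 h. MTT (5 mg/ml in PBS) was then added in fresh medium and incubated 2 h at 37 °C, followed by DMSO and 1 min agitation. Absorbance was read at 570 nm. Percent inhibition of proliferation was calculated relative to the untreated control. Dose-response used […].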

The test system of assay [2] is K562. In words: Antiproliferative activity against human K562 cells assessed as cell growth inhibition at 1 uM after 24 hrs by MTT assay. In kind it is functional. To be noted: K562, 24 h, read-out: GI. The gist of the method: as §1
Assay [3] concerns MDA-MB-231. In words: Antiproliferative activity against human MDA-MB-231 cells assessed as cell growth inhibition at 10 uM after 24 hrs by MTT assay. To be noted: MDA-MB-231, 24 h, read-out: GI. The format is functional. The gist of the method: as §1
(Formazan colour is commonly taken as a measure of viable cells.)

The test system of assay [4] is MDA-MB-231. Nature of the assay: Antiproliferative activity against human MDA-MB-231 cells assessed as cell growth inhibition at 1 uM after 24 hrs by MTT assay. In kind it is functional. To be noted: MDA-MB-231, 24 h, read-out: GI. The gist of the method:
as §1

In assay [5] the test system is K562. Nature of the assay: Antiproliferative activity against human K562 cells assessed as cell growth inhibition at 0.5 uM after 24 hrs by MTT assay. The format is functional. To be noted: K562, 24 h, read-out: GI. The gist of the method:
as §1

Assay [6] relates to K562. Nature of the assay: Antiproliferative activity against human K562 cells assessed as cell growth inhibition at 0.1 uM after 24 hrs by MTT assay. To be noted: K562, 24 h, read-out: GI. The format is functional. The gist of the method: as §1
Assay [7] has as its system K562. Nature of the assay: Antiproliferative activity against human K562 cells assessed as cell growth inhibition at 0.01 uM after 24 hrs by MTT assay. The format is functional. To be noted: K562, 24 h, read-out: GI. The gist of the method: as §1
Assay [8] concerns K562. Nature of the assay: Antiproliferative activity against human K562 cells assessed as cell growth inhibition after 24 hrs by MTT assay. The format is functional, cell-based. To be noted: K562, 24 h. The gist of the method: as §1
For assay [9], the system named is MDA-MB-231. In words: Antiproliferative activity against human MDA-MB-231 cells assessed as cell growth inhibition at 0.5 uM after 24 hrs by MTT assay. To be noted: MDA-MB-231, 24 h, read-out: GI. In kind it is functional. The gist of the method: as §1
For assay [10], the system named is MDA-MB-231. In words: Antiproliferative activity against human MDA-MB-231 cells assessed as cell growth inhibition at 0.1 uM after 24 hrs by MTT assay. To be noted: MDA-MB-231, 24 h, read-out: GI. The format is functional. The gist of the method:
as §1

Assay [11] has as its system MDA-MB-231. Nature of the assay: Antiproliferative activity against human MDA-MB-231 cells assessed as cell growth inhibition at 0.01 uM after 24 hrs by MTT assay. To be noted: MDA-MB-231, 24 h, read-out: GI. In kind it is functional. The gist of the method: as §1
Assay [12] relates to MDA-MB-231. Nature of the assay: Antiproliferative activity against human MDA-MB-231 cells assessed as cell growth inhibition after 24 hrs by MTT assay. In kind it is functional, cell-based. To be noted: MDA-MB-231, 24 h. The gist of the method:
as §1

In general, IC50 refers to the concentration that gives 50% inhibition.

As to `c1ccc(-c2cn(-c3cc4nnnn4c4ccccc34)nn2)cc1`, the inhibition of growth at 10 µM amounted to 29.9% with K562 [1] and 56% in the assay on MDA-MB-231 [3]. In addition, the inhibition of growth at 1 µM was 20.6% in the assay on K562 [2] and 52.5% with MDA-MB-231 [4].

Take `Cc1ccc(-c2cn(-c3cc4nnnn4c4ccccc34)nn2)cc1`: the results for the inhibition of growth at 10 µM in the assay on K562 [1] and with MDA-MB-231 [3] were 44.1% and 54%, respectively. Also, the inhibition of growth at 1 µM with K562 [2] came to 20.6%; in the assay on MDA-MB-231 [4] it was 47.7%.

Take `c1ccc(CCc2cn(-c3cc4nnnn4c4ccccc34)nn2)cc1`: the inhibition of growth at 10 µM in the assay with K562 [1] was determined as 38.1%; in the assay with MDA-MB-231 [3] it was 60.8%. Also, the inhibition of growth at 1 µM with K562 [2] was 26.7%; with MDA-MB-231 [4], 50.5%.

Consider `OCc1cn(-c2cc3nnnn3c3ccccc23)nn1`, for which the values for the inhibition of growth at 10 µM with K562 [1] and with MDA-MB-231 [3] were 36.9% and 46.8%, respectively. Besides, the inhibition of growth at 1 µM was 21.8% with K562 [2] and 45.8% with MDA-MB-231 [4].

For `OCCCc1cn(-c2cc3nnnn3c3ccccc23)nn1`, the inhibition of growth at 10 µM in the assay on K562 [1] turned out to be 52.4%; in the assay on MDA-MB-231 [3] it was 46.1%. For the same compound, the inhibition of growth at 1 µM with K562 [2] was determined as 47.1%; with MDA-MB-231 [4], 42%. The inhibition of growth at 0.5 µM in the assay with K562 [5] amounted to 30%. In the assay with K562 [6], the inhibition of growth at 0.1 µM turned out to be 22%. For the same compound, the inhibition of growth at 0.01 µM in the assay on K562 [7] stood at 9%. Moreover, the IC50 in the assay on K562 [8] is 4600 nM.

In the case of `ClCCCc1cn(-c2cc3nnnn3c3ccccc23)nn1`, the inhibition of growth at 10 µM with K562 [1] was 35.2%; in the assay on MDA-MB-231 [3], 70.1%. The inhibition of growth at 1 µM in the assay with K562 [2] is 19.9%; in the assay on MDA-MB-231 [4], 60.2%. Further, the inhibition of growth at 0.5 µM in the assay on MDA-MB-231 [9] is 46%. The inhibition of growth at 0.1 µM in the assay on MDA-MB-231 [10] was found to be 24%. Besides, the inhibition of growth at 0.01 µM with MDA-MB-231 [11] was 11%. Moreover, the IC50 with MDA-MB-231 [12] was 800 nM.

Regarding `CCCCc1cn(-c2cc3nnnn3c3ccccc23)nn1`, the inhibition of growth at 10 µM was 34.1% in the assay with K562 [1] and 57.1% in the assay with MDA-MB-231 [3]. The inhibition of growth at 1 µM in the assay on K562 [2] was 28.2%; in the assay with MDA-MB-231 [4] it was 55.3%.

On to `CCCCCCc1cn(-c2cc3nnnn3c3ccccc23)nn1`, for which the results for the inhibition of growth at 10 µM in the assay on K562 [1] and in the assay with MDA-MB-231 [3] were 37.4% and 53.4%, respectively. For the same compound, the inhibition of growth at 1 µM in the assay with K562 [2] was determined as 19.1%; in the assay with MDA-MB-231 [4], 49.7%.

For the compound `CCCCCc1cn(-c2cc(-n3cc(CCCCC)nn3)c3ccccc3n2)nn1`, the inhibition of growth at 10 µM in the assay with K562 [1] and in the assay on MDA-MB-231 [3] was below 30% throughout.

On to `ClCCCc1cn(-c2cc(-n3cc(CCCCl)nn3)c3ccccc3n2)nn1`, for which the inhibition of growth at 10 µM with K562 [1] and in the assay on MDA-MB-231 [3] was below 30% each time.

For `CCCCc1cn(-c2cc(-n3cc(CCCC)nn3)c3ccccc3n2)nn1`, the inhibition of growth at 10 µM in the assay on K562 [1] and with MDA-MB-231 [3] was below 30% throughout.

As to `CCCCCCc1cn(-c2cc(-n3cc(CCCCCC)nn3)c3ccccc3n2)nn1`, the inhibition of growth at 10 µM in the assay on K562 [1] and in the assay on MDA-MB-231 [3] was below 30% throughout.

Source of the values: ChEMBL document CHEMBL2021838, “Solvent effect on copper-catalyzed azide-alkyne cycloaddition (CuAAC): synthesis of novel triazolyl substituted quinolines as potential anticancer agents” (Bioorg Med Chem Lett, 2012).
